Compounds with a hit are over-represented: about 4.1% of the library has one in this group of screens.
KCNQ1 act = potentiates or activates the human KCNQ1 potassium channel | B-score at 10 µM | CHO-K1 KCNQ1, thallium flux FluxOR fluorescence; hits give high values | P51787 | actives 0.35% (n = 310,000);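 active means fluorescence ratio B-score, a plate-corrected score, at least three library SD, with initial intensity B-score within 5 SD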
Target sequence (P51787 whole entry, looked up): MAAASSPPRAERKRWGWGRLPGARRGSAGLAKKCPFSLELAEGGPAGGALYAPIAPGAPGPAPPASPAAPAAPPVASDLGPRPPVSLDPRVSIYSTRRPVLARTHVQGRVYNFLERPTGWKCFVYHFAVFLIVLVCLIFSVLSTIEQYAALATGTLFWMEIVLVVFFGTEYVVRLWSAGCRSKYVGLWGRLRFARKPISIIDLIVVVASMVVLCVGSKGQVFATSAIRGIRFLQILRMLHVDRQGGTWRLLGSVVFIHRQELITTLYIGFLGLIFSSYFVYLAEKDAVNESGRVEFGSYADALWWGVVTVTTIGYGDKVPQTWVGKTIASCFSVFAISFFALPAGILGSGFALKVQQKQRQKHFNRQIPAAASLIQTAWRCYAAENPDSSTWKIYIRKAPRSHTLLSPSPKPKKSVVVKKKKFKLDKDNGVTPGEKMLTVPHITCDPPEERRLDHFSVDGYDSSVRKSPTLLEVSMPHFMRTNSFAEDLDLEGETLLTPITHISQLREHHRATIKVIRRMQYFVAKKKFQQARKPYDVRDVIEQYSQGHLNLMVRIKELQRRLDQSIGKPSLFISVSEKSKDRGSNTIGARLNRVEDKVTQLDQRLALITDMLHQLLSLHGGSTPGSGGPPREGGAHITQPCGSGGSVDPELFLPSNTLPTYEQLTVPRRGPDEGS
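Test system: CHO-K1 cells stably expressing KCNQ1 / Medium: assay buffer / Also added: depolarizing K+/Tl+ stimulus, K2SO4 and Tl2SO4 each 12.5 mM in 5x stock / Incubation: 90 min dye loading and 20 min compound exposure, both at room temperature / Signal: thallium influx via FluxOR fluorescence, kinetic imaging / Evaluation: B score of baseline-normalized fluorescence ratio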
KCNK3 inh = human KCNK3 channel inhibition, primary screen; CHO-KCNK3 thallium flux, FluxOR fluorescence; hits give low values; actives 0.84% (n = 340,000); AID 602410; B-score at 10 µM;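 active means B-score under library mean minus 4 SD, starting fluorescence ratio at most library mean plus 5 SD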;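 further: more negative B-score means stronger inhibition of thallium flux through KCNK3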
KCNQ1 block = blocks the human KCNQ1 potassium channel. P51787. CHO-K1 KCNQ1, FluxOR thallium flux fluorescence; hits give high values. B-score at 10 µM. actives 1.3% (n = 310,000). AID 2642;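 active means compounds whose thallium flux B-score, printed positive for inhibition, exceeds three library SD while starting fluorescence stays within three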;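 further: channel opened by potassium depolarization with thallium stimulus after 20 min compound exposure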
hERG rescue = hERG (human) protection from proarrhythmic block. Q12809. CHO-hERG, FluxOR thallium flux, dofetilide IC70 present. activation (rescue from dofetilide block), less the hit threshold, % at 10 µM. actives 0.51% (n = 310,000). AID 1511;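 active means activation above the mean of controls blocked by dofetilide plus 5 SD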;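 further: thallium influx through hERG after potassium depolarization seen as dye fluorescence rise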
Cl transport mod = modulators of human KCC2 chloride dependent transport | actives 2.2% (n = 190,000) | Q9H2X9 | B-score of Tl+ flux slope (higher = more flux/activation; lower = inhibition) at 10 µM | KCC2 cells, thallium flux FluoZin-2 fluorescence;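 active means thallium flux slope and its plate-corrected score both differing from the plate sample mean at a set confidence after two filtering rounds, in either direction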;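 further: slope of fluorescence scaled to starting intensity during 10 to 20 s after thallium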
KCNK9 inh = blocks the human KCNK9 two-pore domain potassium channel. actives 1.2% (n = 310,000). Q9NPC2. HEK293 KCNK9, FluxOR thallium flux fluorescence; hits give low values. B-score at 10 µM. AID 488922;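 active means ratio B-score over 3 SD below the library mean, with starting fluorescence within 5 SD of its mean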;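 further: negative B-score means less thallium flux so channel inhibition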
KCNK9 block conf = confirmation of human KCNK9 potassium channel inhibitors; inhibition, % at 10 µM; actives 43% (n = 4,900); HEK293 KCNK9 cells, FluxOR thallium flux fluorescence; shares compounds with KCNK9 inh;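 active means thallium signal inhibited by more than 5 SD of the compound-free buffer control wells, on both duplicate plates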;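 further: 0% = assay buffer control wells without compound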
Kir2-1 spec = mouse Kir2.1 off-target activity of KCNK9 modulators; shares compounds with KCNK9 inh; Kir2.1 cells, FluxOR thallium flux fluorescence; inhibition, % at 10 µM; actives 4% (n = 4,900); AID 492993;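 active means thallium signal drop more than 5 SD beyond the mean of the no-compound control wells, seen in both duplicate plates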;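 further: signal is fluorescence rise after thallium addition divided by baseline fluorescence; plate controls were assay buffer only for no effect and full block by chlorpromazine control for full effect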
KCNK9 uninduced = non-induced cell nonspecific activity of KCNK9 modulators | shares compounds with KCNK9 inh | actives 40% (n = 4,900) | inhibition, % at 10 µM | non-induced KCNK9-HEK293, FluxOR thallium flux;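 active means thallium signal drop beyond 5 SD of the untreated control mean, on both duplicate plates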;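 further: plate controls were buffer only IC0 wells for no effect and SID17386958 at its maximal inhibitory level for full effect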
An asterisk follows results filed as active.

How did CCCn1c(=O)c(C(=O)Nc2cccc(C)n2)c(O)c2ccccc21 do in these assays?
KCNQ1 act: inactive; KCNK3 inh: inactive; KCNQ1 block: inactive; hERG rescue: -7; KCNK9 inh: -10*; KCNK9 block conf: inactive; Kir2-1 spec: inactive; KCNK9 uninduced: 29%*

What do the screens show for `COC(=O)C(Cc1ccc(OC(=O)c2ccc(C(F)(F)F)cc2)cc1)N1Cc2ccccc2C1=O` (stereo not drawn)?
KCNQ1 act: inactive; KCNK3 inh: inactive; KCNQ1 block: 6*; hERG rescue: -10; Cl transport mod: 0.65; KCNK9 inh: inactive; KCNK9 block conf: inactive; Kir2-1 spec: inactive; KCNK9 uninduced: inactive

What do the screens show for `COc1ccccc1C(=O)N/N=C/C(C)=C/c1ccccc1`?
KCNQ1 act: inactive; KCNK3 inh: inactive; KCNQ1 block: inactive; hERG rescue: -6; KCNK9 inh: -10*; KCNK9 block conf: 48%*; Kir2-1 spec: inactive; KCNK9 uninduced: 30%*

Results for Cc1cc(N2CCN(C)CC2)ccc1NC(=O)c1c2c(nc3ccccc13)CCN(Cc1ccccc1)C2 ?
KCNQ1 act: inactive; KCNK3 inh: inactive; KCNQ1 block: inactive; hERG rescue: -7; Cl transport mod: -0.86; KCNK9 inh: inactive

What do the screens show for `CN(C1CCCCC1)S(=O)(=O)c1ccc2c(c1)c(=O)c(C(=O)NCCCN1CCCC1)cn2C`?
KCNQ1 act: inactive; KCNK3 inh: inactive; KCNQ1 block: inactive; hERG rescue: -3; KCNK9 inh: inactive

Results for COc1ccc(-c2noc(C3CCCN(S(=O)(=O)c4cccc(Cl)c4C)C3)n2)cc1OC (stereo not drawn) ?
KCNQ1 act: inactive; KCNK3 inh: inactive; KCNQ1 block: inactive; hERG rescue: -7; Cl transport mod: 0.49; KCNK9 inh: -12*; KCNK9 block conf: 34%*; Kir2-1 spec: inactive; KCNK9 uninduced: inactive

What do the screens show for `N#CC1(NC(=O)Cn2cc(C(F)(F)F)ccc2=O)CCCC1`?
KCNK3 inh: inactive

What do the screens show for `O=C(Cn1cc2c(n1)CCCC2)Nc1cc(-c2cccc(Cl)c2)no1`?
KCNQ1 act: inactive; KCNK3 inh: inactive; KCNQ1 block: inactive; hERG rescue: -5; Cl transport mod: 0.52; KCNK9 inh: -15*; KCNK9 block conf: 60%*; Kir2-1 spec: inactive; KCNK9 uninduced: inactive

What do the screens show for `COc1ccc(-c2n(CC(=O)OC3CC(C)CCC3C(C)C)c3ccccc3[n+]2C)cc1` (stereo not drawn)?
KCNQ1 act: inactive; KCNK3 inh: inactive; KCNQ1 block: 11*; hERG rescue: -31; Cl transport mod: -0.41; KCNK9 inh: -17*; KCNK9 block conf: 73%*; Kir2-1 spec: 80%*; KCNK9 uninduced: inactive

How did Cc1csc(=O)n1CC(=O)OCC(=O)Nc1ccccc1C(C)C do in these assays?
KCNK3 inh: inactive

Results for O=C(Nc1ccc2c(c1)N(S(=O)(=O)c1cccs1)CCC2)c1c(F)cccc1Cl ?
KCNQ1 act: inactive; KCNK3 inh: inactive; KCNQ1 block: inactive; hERG rescue: -13; KCNK9 inh: -11*; KCNK9 block conf: inactive; Kir2-1 spec: inactive; KCNK9 uninduced: 36%*

Results for O=C(Oc1cccc(N2C(=O)CCC2=O)c1)C1CC(=O)N(c2ccc(Br)cc2)C1 (stereo not drawn) ?
KCNQ1 act: inactive; KCNK3 inh: inactive; KCNQ1 block: inactive; hERG rescue: -10; Cl transport mod: -1.4; KCNK9 inh: inactive

What do the screens show for `CCOc1ccc(C(=O)CN2CCN(S(=O)(=O)c3ccc(Cl)cc3)CC2)cc1`?
KCNQ1 act: inactive; KCNK3 inh: inactive; KCNQ1 block: inactive; hERG rescue: -9; Cl transport mod: -0.091; KCNK9 inh: inactive

How did COC(=O)c1ccc(C(=O)OC)c(NC(=O)CN(C)Cc2ccccc2)c1 do in these assays?
KCNQ1 act: inactive; KCNK3 inh: inactive; KCNQ1 block: inactive; hERG rescue: -20; Cl transport mod: -1.6; KCNK9 inh: -11*; KCNK9 block conf: 71%*; Kir2-1 spec: inactive; KCNK9 uninduced: 36%*

Results for Cc1cc(C)c(/C=N/NC(=O)c2nnn(-c3nonc3N)c2COc2ccc(F)cc2)c(C)c1 ?
KCNQ1 act: inactive; KCNK3 inh: inactive; KCNQ1 block: inactive; hERG rescue: -2; Cl transport mod: 0.66; KCNK9 inh: inactive

Results for COCCCNC(=O)c1ccccc1-c1cc(C)no1 ?
KCNQ1 act: inactive; KCNK3 inh: inactive; KCNQ1 block: inactive; hERG rescue: -6; Cl transport mod: 0.71; KCNK9 inh: inactive

How did CSCC(=O)Nc1ccc(F)c(Cl)c1 do in these assays?
KCNQ1 act: inactive; KCNK3 inh: inactive; KCNQ1 block: inactive; hERG rescue: -7; Cl transport mod: -0.1; KCNK9 inh: inactive; KCNK9 block conf: inactive; Kir2-1 spec: inactive; KCNK9 uninduced: inactive

Results for COc1ccccc1O ?
KCNQ1 act: inactive; KCNK3 inh: inactive; KCNQ1 block: inactive; hERG rescue: -3; KCNK9 inh: inactive

Results for COC(=O)c1ccccc1N/C=C/C(=O)c1ccc(Br)cc1 ?
KCNQ1 act: inactive; KCNK3 inh: inactive; KCNQ1 block: inactive; hERG rescue: -4; Cl transport mod: -0.068; KCNK9 inh: -12*; KCNK9 block conf: 43%*; Kir2-1 spec: inactive; KCNK9 uninduced: 38%*

How did CCCC(C)C(=O)Nc1ccccc1C(=O)OCC (stereo not drawn) do in these assays?
KCNQ1 act: inactive; KCNK3 inh: inactive; KCNQ1 block: inactive; hERG rescue: -2; Cl transport mod: 0.21; KCNK9 inh: inactive

Results for CCc1nc(SCC(=O)Nc2ccccc2OC)c2c(C)c(C)sc2n1 ?
KCNQ1 act: inactive; KCNK3 inh: inactive; KCNQ1 block: inactive; hERG rescue: -11; KCNK9 inh: inactive

Results for CCOC(=O)c1cccnc1SCC(=O)N(CC)c1cccc(C)c1 ?
KCNQ1 act: inactive; KCNK3 inh: inactive; KCNQ1 block: inactive; hERG rescue: -15; Cl transport mod: -0.4; KCNK9 inh: inactive; KCNK9 block conf: inactive; Kir2-1 spec: inactive; KCNK9 uninduced: inactive
